Our source for the Efficacy and EC50 values is ChEMBL document CHEMBL1134668, “Hydrazinonaphthalene and azonaphthalene thrombopoietin mimics are nonpeptidyl promoters of megakaryocytopoiesis” (J Med Chem, 2001).

Assay [1] deals with T1, Thrombopoietin receptor (Homo sapiens) (UniProt P40238).
T1 sequence (whole entry): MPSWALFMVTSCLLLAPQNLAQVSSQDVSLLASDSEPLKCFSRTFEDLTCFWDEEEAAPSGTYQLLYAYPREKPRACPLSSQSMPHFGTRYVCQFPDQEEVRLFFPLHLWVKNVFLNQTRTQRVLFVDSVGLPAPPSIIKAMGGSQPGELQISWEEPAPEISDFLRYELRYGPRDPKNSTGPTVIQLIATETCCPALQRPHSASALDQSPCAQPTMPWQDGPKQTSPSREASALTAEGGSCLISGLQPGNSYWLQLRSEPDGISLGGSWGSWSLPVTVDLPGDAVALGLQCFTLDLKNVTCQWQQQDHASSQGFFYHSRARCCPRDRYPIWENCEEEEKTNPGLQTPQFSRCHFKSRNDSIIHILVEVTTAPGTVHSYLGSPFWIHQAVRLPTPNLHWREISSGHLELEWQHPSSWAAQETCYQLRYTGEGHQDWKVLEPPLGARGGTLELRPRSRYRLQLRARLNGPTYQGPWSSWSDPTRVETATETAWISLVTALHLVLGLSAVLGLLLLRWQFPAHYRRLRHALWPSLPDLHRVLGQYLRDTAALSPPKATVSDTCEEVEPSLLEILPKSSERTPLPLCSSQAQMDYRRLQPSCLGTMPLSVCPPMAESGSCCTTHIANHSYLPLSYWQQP
Kind of assay: Thrombopoietin luciferase activity in BAF-3 cells. The assay is classed as cell-based. Particulars: BaF3.

Another assay concerns the target T2, Thrombopoietin receptor (Homo sapiens, UniProt P40238).
T2 sequence (P40238 whole entry): T1 sequence (whole entry)
Kind of assay: Effective concentration for thrombopoietin luciferase activity was determined in BAF-3 cells. Type of assay: cell-based, BaF3.

Assay [2] is described as follows: Compound tested for UT7/TPO cell proliferation activity (%TPO) using proliferation assay. The assay is classed as functional, Homo sapiens. The essentials:
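UT7/TPO cells kept in IMDM/10% FBS/glutamine plus rhTPO, starved overnight without TPO. Cells (0.2 × 10^6/mL) in starving medium incubated with compounds (0.32% DMSO final) or rhTPO, 37 °C, 5% CO2, 72 h. Pellet DNA content read by BrdU kit. Mean value over control as % of maximal-TPO response, duplicates, plotted vs concentration for EC50.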

Each structure is given as a SMILES string. Bounds are passed on as bounds.

With `CCOc1nn(-c2ccc(C)c(C)c2)c(O)c1/N=N/c1c(O)cc(S(=O)(=O)O)c2ccccc12`, the Efficacy in assay [1] was determined as 80%. This compound came in with an EC50 at Thrombopoietin receptor of 600 nM.
As to `Cc1ccc(-n2[nH]c(C)c(/N=N/c3c(O)cc(C(=O)O)c4ccccc34)c2=O)cc1`, the Efficacy in assay [1] is 47%. Besides, a half-maximal effect on Thrombopoietin receptor (EC50) was put at 2000 nM.
As to `Cc1ccc(-n2[nH]c(C)c(/N=N/c3c(O)cc(S(=O)(=O)O)c4ccccc34)c2=O)cc1`, the values for the Efficacy in assay [1] and in assay [2] were 53% and 90%, respectively. Further, the EC50 on Thrombopoietin receptor was 2000 nM.
In assay [1], `COc1ccc2ccc(O)c(/N=N/c3c(O)cc(S(=O)(=O)O)c4ccccc34)c2c1` displayed an Efficacy of 85%. This compound also gave an EC50 at Thrombopoietin receptor of 300 nM.
On the same counts, the results for `O=S(=O)(O)c1cc(O)c(/N=N/c2c(O)ccc3cc(O)ccc23)c2ccccc12` are 16% and 2000 nM.
On the same counts, the results for `Cc1[nH]n(Cc2ccccc2)c(=O)c1/N=N/c1c(O)cc(S(=O)(=O)O)c2ccccc12` are 32% and greater than 30000 nM.
With `CC(C)(C)c1ccc(-n2[nH]c(C(=O)O)c(/N=N/c3c(O)cc(S(=O)(=O)O)c4ccccc34)c2=O)cc1`, the Efficacy in assay [1] was less than 5%.
The compound `O=S(=O)(O)c1cc(O)c(/N=C/c2c(O)ccc3ccccc23)c2ccccc12` showed an Efficacy in assay [1] of less than 5%.
As for `O=S(=O)(O)c1ccc(/N=N/c2c(O)ccc3ccccc23)c2ccccc12`, the Efficacy in assay [1] is less than 5%.
For `Cc1[nH]n(-c2cccc([N+](=O)[O-])c2)c(=O)c1/N=N/c1c(O)cc(S(=O)(=O)O)c2ccccc12`, the Efficacy in assay [1] is 28%. This compound came in with an EC50 on Thrombopoietin receptor of 300 nM.
On to `Cc1[nH]n(-c2ccc(S(C)(=O)=O)cc2)c(=O)c1/N=N/c1c(O)cc(S(=O)(=O)O)c2ccccc12`, for which the Efficacy in assay [1] was found to be 18%. This compound showed an EC50 at Thrombopoietin receptor of 3000 nM.
On to `O=C(Nc1c(O)cc(S(=O)(=O)O)c2ccccc12)c1c(O)ccc2ccccc12`, for which the Efficacy in assay [1] is less than 5%.
Same read-out and setting: in the case of `Cc1[nH]n(-c2ccc(C(=O)O)cc2)c(=O)c1/N=N/c1c(O)cc(S(=O)(=O)O)c2ccccc12` it was less than 5%.
In assay [1], `Cc1[nH]n(CCO)c(=O)c1/N=N/c1c(O)cc(S(=O)(=O)O)c2ccccc12` registered an Efficacy of less than 5%.
Compound `CC(C)(C)c1ccc(-n2[nH]c(N)c(/N=N/c3c(O)cc(S(=O)(=O)O)c4ccccc34)c2=O)cc1` came in with an Efficacy in assay [1] of 87%. The compound further gave an EC50 at Thrombopoietin receptor of 5000 nM.
`Cc1[nH]n(-c2ccccc2)c(=O)c1/N=N/c1c(O)cc(S(=O)(=O)O)c2ccccc12` had an Efficacy in assay [1] of 26%. At Thrombopoietin receptor, this compound had an EC50 of 2000 nM.
For `CCOC(=O)c1[nH]n(-c2ccc(C(C)(C)C)cc2)c(=O)c1/N=N/c1c(O)cc(S(=O)(=O)O)c2ccccc12`, in assay [1], the Efficacy was 56%. Besides, on Thrombopoietin receptor, it took 2000 nM to reach a half-maximal effect (EC50).
Compound `Cc1[nH]n(-c2cc(Cl)c(S(=O)(=O)O)cc2Cl)c(=O)c1/N=N/c1c(O)cc(S(=O)(=O)O)c2ccccc12` registered an Efficacy in assay [1] of less than 5%.
`Cc1ccccc1-n1[nH]c(C)c(/N=N/c2c(O)cc(S(=O)(=O)O)c3ccccc23)c1=O` came in with an Efficacy in assay [1] of 30%. In addition, the EC50 on Thrombopoietin receptor came to 10000 nM.
On to `Cc1[nH]n(-c2ccc([N+](=O)[O-])cc2)c(=O)c1/N=N/c1c(O)cc(S(=O)(=O)O)c2ccccc12`, for which the Efficacy in assay [1] is 63%. The EC50 at Thrombopoietin receptor was determined as 400 nM.
Consider `COc1cc(O)c2ccccc2c1/N=N/c1c(O)cc(S(=O)(=O)O)c2ccccc12`, for which, in assay [1], the Efficacy was 19%. In addition, it took 3000 nM to reach a half-maximal effect on Thrombopoietin receptor (EC50).
Turning to `O=S(=O)(O)c1cc(O)c(NCc2c(O)ccc3ccccc23)c2ccccc12`, the Efficacy in assay [1] was less than 5%.
`O=S(=O)(O)c1cc(O)c(/N=N/c2ccc3ccccc3c2O)c2ccccc12` came in with an Efficacy in assay [1] of 87%. The compound also gave an EC50 at Thrombopoietin receptor of 70 nM.
Compound `O=C(O)c1cccc2c(/N=N/c3c(O)cc(S(=O)(=O)O)c4ccccc34)c(O)ccc12` yielded an Efficacy in assay [1] of less than 5%.
`Cc1[nH]n(-c2ccc(OCc3ccccc3)cc2)c(=O)c1/N=N/c1c(O)cc(S(=O)(=O)O)c2ccccc12` had an Efficacy in assay [1] of 34%. The same compound gave an EC50 at Thrombopoietin receptor of 200 nM.
For the compound `Cc1[nH]n(-c2cccc(C(C)(C)C)c2)c(=O)c1/N=N/c1c(O)cc(S(=O)(=O)O)c2ccccc12`, the Efficacy in assay [1] was determined as 71%. This compound also displayed an EC50 on Thrombopoietin receptor of 70 nM.
`Cc1[nH]n(-c2ccccc2[N+](=O)[O-])c(=O)c1/N=N/c1c(O)cc(S(=O)(=O)O)c2ccccc12` displayed an Efficacy in assay [1] of 19%. This compound registered a half-maximal effective concentration (EC50) on Thrombopoietin receptor of 8000 nM.
As to `Cc1[nH]n(-c2ccc(C(F)(F)F)cc2)c(=O)c1/N=N/c1c(O)cc(S(=O)(=O)O)c2ccccc12`, the Efficacy turned out to be 39% in assay [1] and 100% in assay [2]. The same compound gave an EC50 at Thrombopoietin receptor of 100 nM.
As to `Cc1[nH]n(C)c(=O)c1/N=N/c1c(O)cc(S(=O)(=O)O)c2ccccc12`, the Efficacy in assay [1] is less than 5%.
Take `Cc1ccc(-n2[nH]c(-c3ccccc3)c(/N=N/c3c(O)cc(S(=O)(=O)O)c4ccccc34)c2=O)cc1C`: the Efficacy in assay [1] turned out to be 92%. On Thrombopoietin receptor, this compound had an EC50 of 900 nM.
In assay [1], `Cc1cccc(-n2[nH]c(C)c(/N=N/c3c(O)cc(S(=O)(=O)O)c4ccccc34)c2=O)c1` gave an Efficacy of 34%. In addition, the EC50 at Thrombopoietin receptor worked out at 700 nM.
Consider `O=S(=O)(O)c1cc(O)c(/N=N/c2ccc(O)c3ccc(O)cc23)c2ccccc12`, for which, in assay [1], the Efficacy is less than 5%.
For the compound `Cc1[nH]n(-c2ccc(C(C)C)cc2)c(=O)c1/N=N/c1c(O)cc(S(=O)(=O)O)c2ccccc12`, the Efficacy in assay [1] stood at 100%. Moreover, at Thrombopoietin receptor, the EC50 came to 70 nM.
On the same counts, the results for `O=S(=O)(O)c1cc(O)c(/N=N/c2c(O)c3ccccc3c3ccccc23)c2ccccc12` are 61% and 200 nM.
For the compound `O=[N+]([O-])c1cc(O)c(/N=N/c2c(O)ccc3ccccc23)c2ccccc12`, the Efficacy in assay [1] was less than 5%.
In turn, `O=S(=O)(O)c1cc(O)c(/N=N/c2c(O)c(O)cc3ccccc23)c2ccccc12` showed an Efficacy in assay [1] of 26%. Moreover, the response on Thrombopoietin receptor was half-maximal at 2000 nM (EC50).
On the same counts, the results for `Cc1[nH]n(-c2ccc(F)cc2)c(=O)c1/N=N/c1c(O)cc(S(=O)(=O)O)c2ccccc12` are 39% and 500 nM.
In assay [1], `O=S(=O)(O)c1cc(O)c(/N=N/c2c(O)ccc3ccc(O)cc23)c2ccccc12` yielded an Efficacy of 31%. Also, it took 2000 nM to reach a half-maximal effect at Thrombopoietin receptor (EC50).
Regarding `CC(C)(C)OC(=O)c1[nH]n(-c2ccc(C(C)(C)C)cc2)c(=O)c1/N=N/c1c(O)cc(S(=O)(=O)O)c2ccccc12`, the Efficacy in assay [1] was 32%. Also, a half-maximal response on Thrombopoietin receptor (EC50) required 200 nM.
The compound `Cc1ccc(O)c(/N=N/c2c(O)cc(S(=O)(=O)O)c3ccccc23)c1` gave an Efficacy in assay [1] of 28%. For the same compound, the midpoint of the response at Thrombopoietin receptor, the EC50, lay at 3000 nM.
On to `Cc1[nH]n(-c2ccc(O)cc2)c(=O)c1/N=N/c1c(O)cc(S(=O)(=O)O)c2ccccc12`, for which the Efficacy in assay [1] was less than 5%.
In the case of `O=S(=O)(O)c1cc(O)c(/N=N/c2c(O)cc(O)c3ccccc23)c2ccccc12`, the Efficacy in assay [1] was found to be 16%. In addition, the EC50 on Thrombopoietin receptor turned out to be 5000 nM.
As to `Cc1ccc(-n2[nH]cc(/N=N/c3c(O)cc(S(=O)(=O)O)c4ccccc34)c2=O)cc1C`, the Efficacy in assay [1] was found to be 95%. The same compound registered an EC50 on Thrombopoietin receptor of 100 nM.
As for `Oc1ccc2ccccc2c1/N=N/c1c(O)ccc2ccccc12`, the Efficacy in assay [1] is less than 5%.
In the case of `Cc1[nH]n(-c2ccc(S(=O)(=O)O)cc2)c(=O)c1/N=N/c1c(O)cc(S(=O)(=O)O)c2ccccc12`, the Efficacy in assay [1] was less than 5%.
Take `Cc1[nH]n(-c2ccccc2)c(=O)c1/N=N/c1c(O)cc(C(=O)O)c2ccccc12`: in assay [1], the Efficacy is 21%. The compound also came in with an EC50 on Thrombopoietin receptor of 5000 nM.
With `CCNS(=O)(=O)c1cccc(-n2[nH]c(C)c(/N=N/c3c(O)cc(S(=O)(=O)O)c4ccccc34)c2=O)c1`, in assay [1], the Efficacy turned out to be 25%. The response on Thrombopoietin receptor was half-maximal at 10000 nM (EC50).
Compound `O=C(O)c1cc2ccccc2c(/N=N/c2c(O)cc(S(=O)(=O)O)c3ccccc23)c1O` came in with an Efficacy in assay [1] of 48%. For the same compound, the EC50 at Thrombopoietin receptor worked out at 10000 nM.
Consider `Cc1[nH]n(C(C)(C)C)c(=O)c1/N=N/c1c(O)cc(S(=O)(=O)O)c2ccccc12`, for which, in assay [1], the Efficacy was less than 5%.
`Cc1[nH]n(-c2ccccn2)c(=O)c1/N=N/c1c(O)cc(S(=O)(=O)O)c2ccccc12` registered an Efficacy in assay [1] of 24%. In addition, the EC50 at Thrombopoietin receptor turned out to be 7000 nM.
In assay [1], `Cc1ccc(-n2[nH]c(C)c(/N=N/c3c(O)cc(C(=O)O)c4ccccc34)c2=O)cc1C` displayed an Efficacy of 24%. At Thrombopoietin receptor, this compound had an EC50 of 1000 nM.
For the compound `Cc1ccc(-n2[nH]c(C(C)(C)C)c(/N=N/c3c(O)cc(S(=O)(=O)O)c4ccccc34)c2=O)cc1C`, in assay [1], the Efficacy is 72%. Also, on Thrombopoietin receptor, a half-maximal response (EC50) required 300 nM.
Compound `Cc1[nH]n(-c2cc(S(=O)(=O)O)ccc2Cl)c(=O)c1/N=N/c1c(O)cc(S(=O)(=O)O)c2ccccc12` showed an Efficacy in assay [1] of less than 5%.
Turning to `Cc1[nH]n(-c2ccccc2Cl)c(=O)c1/N=N/c1c(O)cc(S(=O)(=O)O)c2ccccc12`, in assay [1], the Efficacy was 6%. The EC50 on Thrombopoietin receptor is greater than 30000 nM.
As for `Cc1n[nH]c(O)c1/N=N/c1c(O)cc(S(=O)(=O)O)c2ccccc12`, the Efficacy in assay [1] is less than 5%.

For orientation: EC50 means the concentration needed to bring the measured effect to its halfway point. A high value points to a need for much substance.
